In ChEMBL document CHEMBL1152292, “Biarylpyrazolyl oxadiazole as potent, selective, orally bioavailable cannabinoid-1 receptor antagonists for the treatment of obesity” (J Med Chem, 2008):

Key:
Cannabinoid receptor 2 = Cannabinoid receptor 2 (Homo sapiens, UniProt P34972); test: Displacement of [3H]WIN-55212-2 from human CB2 receptor expressed in CHOK1 cells by liquid scintillation spectrometry; type: cell-based, CHO-K1
Method in brief: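 Membranes from CHO K-1 cells transfected with human CB2, prepared as for cerebellum. About 10 µg membrane incubated with radioligand and varied test concentrations in TME buffer plus 0.5% fatty-acid-free BSA, 1 h at 30 °C. Filtered through PEI-soaked GF/B filters. Nonspecific binding defined with 1 µM WIN55,212-2. IC50 by nonlinear regression, triplicates, three independent experiments.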

[1] = Selectivity ratio of IC50 for human CB2 receptor to IC50 for Sprague-Dawley rat CB1 receptor
Method in brief: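 Ratio of CB2 IC50 to CB1 IC50. Both come from radioligand competition on membranes incubated 1 h at 30 °C in TME/0.5% BSA: rat cerebellar membranes for CB1, human CB2-transfected CHO K-1 membranes for CB2. IC50 by nonlinear regression from three independent triplicate experiments.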

Cannabinoid receptor 1 = Cannabinoid receptor 1 (Rattus norvegicus, UniProt P20272); test: Displacement of [3H]CP-55940 from CB1 receptor in Sprague-Dawley rat cerebellum by liquid scintillation spectrometry
Chain of Cannabinoid receptor 1 (P20272 whole entry): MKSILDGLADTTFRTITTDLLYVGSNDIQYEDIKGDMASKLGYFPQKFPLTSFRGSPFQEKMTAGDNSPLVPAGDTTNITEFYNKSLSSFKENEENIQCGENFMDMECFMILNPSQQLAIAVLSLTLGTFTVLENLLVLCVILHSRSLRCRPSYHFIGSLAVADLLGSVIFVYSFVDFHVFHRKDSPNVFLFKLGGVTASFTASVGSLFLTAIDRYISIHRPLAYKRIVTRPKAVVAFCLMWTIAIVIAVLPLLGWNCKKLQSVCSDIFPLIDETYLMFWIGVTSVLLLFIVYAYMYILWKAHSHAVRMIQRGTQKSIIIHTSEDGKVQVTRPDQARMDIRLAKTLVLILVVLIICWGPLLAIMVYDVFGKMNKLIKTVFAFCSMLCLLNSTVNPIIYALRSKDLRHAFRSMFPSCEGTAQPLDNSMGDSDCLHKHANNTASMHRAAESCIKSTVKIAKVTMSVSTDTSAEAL
Method in brief: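 Cerebella from male rats (200-300 g) homogenized in TME buffer (50 mM Tris-HCl, 1 mM EDTA, 3 mM MgCl2, pH 7.4), centrifuged 48000g 30 min at 4 °C. About 10 µg membrane incubated with radioligand and varied test concentrations in TME plus 0.5% fatty-acid-free BSA, 1 h at 30 °C. Filtered through PEI-soaked GF/B filters. […] IC50 by nonlinear regression, triplicates, three independent experiments.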

Mus musculus = test: Reduction in body weight in diet-induced obese C57BL/6J mouse model at 10 mg/kg, po after 14 days; type: functional; parameters: scale not given: the % may be the effect or the level left
Method in brief: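 Male C57BL/6J DIO mice over 38 g, singly housed on a 12 h/12 h light/dark cycle with free access to food and water, habituated at least 7 days, tested during the light period. Compound dissolved fresh daily in deionized water with 10% DMSO, given orally at 10 mL/kg daily for 14 days. Vehicle controls n=5, treated groups n=6. Body weight recorded daily.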

Chain of Cannabinoid receptor 2 (P34972 whole entry): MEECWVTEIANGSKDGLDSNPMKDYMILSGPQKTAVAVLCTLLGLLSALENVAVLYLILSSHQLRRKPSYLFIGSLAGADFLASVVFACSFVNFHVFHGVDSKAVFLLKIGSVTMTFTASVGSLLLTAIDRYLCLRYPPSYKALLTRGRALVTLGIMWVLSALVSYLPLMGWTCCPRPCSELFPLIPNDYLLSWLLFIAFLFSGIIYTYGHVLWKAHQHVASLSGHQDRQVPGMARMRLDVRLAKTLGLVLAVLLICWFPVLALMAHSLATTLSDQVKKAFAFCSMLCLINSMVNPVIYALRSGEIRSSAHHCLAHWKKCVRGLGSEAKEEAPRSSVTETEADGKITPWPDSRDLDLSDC

| Compound | IC50 (Cannabinoid receptor 2) [nM] | Ratio IC50 [1] | IC50 (Cannabinoid receptor 1) [nM] | Activity (Mus musculus) [%] |
| --- | --- | --- | --- | --- |
| CC(C)(C)c1nnc(-c2nn(-c3ccc(Cl)cc3Cl)c(-c3ccc(Cl)cc3)c2CF)o1 | 1120 | 76 |  |  |
| CC(C)(C)c1nnc(-c2nn(-c3ccc(Cl)cc3Cl)c(-c3ccc(Cl)cc3)c2Cn2ccnc2)o1 | 376 | 20 |  |  |
| CCCc1nnc(-c2nn(-c3ccc(Cl)cc3Cl)c(-c3ccc(Cl)cc3)c2C)o1 |  |  | 160 |  |
| Cc1c(-c2nnc(C(C)(C)c3ccccc3)o2)nn(-c2ccc(Cl)cc2Cl)c1-c1ccc(Cl)cc1 |  |  | 8.42 |  |
| CCCCCc1nnc(-c2nn(-c3ccc(Cl)cc3Cl)c(-c3ccc(Cl)cc3)c2C)o1 |  |  | 71.8 |  |
| CC(C)(C)c1nnc(-c2nn(-c3ccc(Cl)cc3Cl)c(-c3ccc(Cl)cc3)c2COc2ccccc2)o1 | 5910 | 204 |  |  |
| CCCCC(C)(C)c1nnc(-c2nn(-c3ccc(Cl)cc3Cl)c(-c3ccc(Cl)cc3)c2C)o1 |  |  | 14.7 |  |
| CC(C)(C)c1nnc(-c2nn(-c3ccc(Cl)cc3Cl)c(-c3ccc(Cl)cc3)c2C(C)(C)O)o1 | 1670 | 74 |  |  |
| Cc1c(-c2nnc(C3(C(F)(F)F)CC3)o2)nn(-c2ccc(Cl)cc2Cl)c1-c1ccc(Cl)cc1 |  |  |  | 22.8 |
| Cc1c(-c2nnc(C3CCC3)o2)nn(-c2ccc(Cl)cc2Cl)c1-c1ccc(Cl)cc1 |  |  | 13.1 |  |
| Clc1ccc(-n2nc(-c3nnc(C4(c5ccccc5)CC4)o3)c(Cn3cncn3)c2-c2ccc(Br)cc2)c(Cl)c1 | 242 | 252 | 0.96 |  |
| CC(=O)SCc1c(-c2nnc(C(C)(C)C)o2)nn(-c2ccc(Cl)cc2Cl)c1-c1ccc(Cl)cc1 | 1480 | 71 |  |  |
| CC(C)(C)c1nnc(-c2nn(-c3ccc(Cl)cc3Cl)c(-c3ccc(Cl)cc3)c2C2CC2)o1 | 3320 | 110 | 30.3 |  |
| CC(C)(C)c1nnc(-c2nn(-c3ccc(Cl)cc3Cl)c(-c3ccc(Cl)cc3)c2C(=O)O)o1 |  |  | > 10000 |  |
| COC(=O)NC(C)c1c(-c2nnc(C(C)(C)C)o2)nn(-c2ccc(Cl)cc2Cl)c1-c1ccc(Cl)cc1 (configuration not stated) | > 10000 | > 1110 | 9 |  |
| Cc1c(-c2nnc(Cc3ccccn3)o2)nn(-c2ccc(Cl)cc2Cl)c1-c1ccc(Cl)cc1 |  |  | 51.9 |  |
| CCC(C)(C)c1nnc(-c2nn(-c3ccc(Cl)cc3Cl)c(-c3ccc(Cl)cc3)c2C)o1 |  |  | 10.4 |  |
| Cc1c(-c2nnc(C(C)c3ccccc3)o2)nn(-c2ccc(Cl)cc2Cl)c1-c1ccc(Cl)cc1 (configuration not stated) |  |  | 10.9 |  |
| CC(C)(C)c1nnc(-c2nn(-c3ccc(Cl)cc3Cl)c(-c3ccc(Cl)cc3)c2Cn2cnnn2)o1 | 736 | 96 |  |  |
| COC(=O)NCc1c(-c2nnc(C(C)(C)C)o2)nn(-c2ccc(Cl)cc2Cl)c1-c1ccc(Cl)cc1 | 1670 | 107 |  |  |

| Compound | IC50 (Cannabinoid receptor 2) [nM] | Ratio IC50 [1] | IC50 (Cannabinoid receptor 1) [nM] | Activity (Mus musculus) [%] |
| --- | --- | --- | --- | --- |
| CCC(CC)c1nnc(-c2nn(-c3ccc(Cl)cc3Cl)c(-c3ccc(Cl)cc3)c2C)o1 |  |  | 31.7 |  |
| CCCCC(C)c1nnc(-c2nn(-c3ccc(Cl)cc3Cl)c(-c3ccc(Cl)cc3)c2C)o1 (configuration not stated) |  |  | 15.1 |  |
| Cc1c(-c2nnc(C(C)C)o2)nn(-c2ccc(Cl)cc2Cl)c1-c1ccc(Cl)cc1 |  |  | 25 |  |
| CC(C)(C)c1nnc(-c2nn(-c3ccc(Cl)cc3Cl)c(-c3ccc(Cl)cc3)c2Cn2ccnn2)o1 | 1120 | 88 |  |  |
| CC(C)(C)c1nnc(-c2nn(-c3ccc(Cl)cc3Cl)c(-c3ccc(Cl)cc3)c2Cn2ncnn2)o1 | 680 | 202 | 3.37 |  |
| FC(F)(F)C1(c2nnc(-c3nn(-c4ccc(Cl)cc4Cl)c(-c4ccc(Br)cc4)c3Cn3cncn3)o2)CC1 | 948 | 1020 | 0.93 | 29.3 |
| COCc1c(-c2nnc(C(C)(C)C)o2)nn(-c2ccc(Cl)cc2Cl)c1-c1ccc(Cl)cc1 | 375 | 24 |  |  |
| CC(C)(C)c1nnc(-c2nn(-c3ccc(Cl)cc3Cl)c(-c3ccc(Cl)cc3)c2Cn2cccn2)o1 | 979 | 48 |  |  |
| CCC(C)c1nnc(-c2nn(-c3ccc(Cl)cc3Cl)c(-c3ccc(Cl)cc3)c2C)o1 (configuration not stated) |  |  | 10.4 |  |
| CC(F)c1c(-c2nnc(C(C)(C)C)o2)nn(-c2ccc(Cl)cc2Cl)c1-c1ccc(Cl)cc1 (configuration not stated) | 924 | 66 |  |  |
| Cc1c(-c2nnc(C3CCCCC3)o2)nn(-c2ccc(Cl)cc2Cl)c1-c1ccc(Cl)cc1 |  |  | 12 |  |
| CC(C)c1c(-c2nnc(C(C)(C)C)o2)nn(-c2ccc(Cl)cc2Cl)c1-c1ccc(Cl)cc1 | 2820 | 157 | 18 |  |
| Cc1c(-c2nnc(C(C)(C)c3ccc(Cl)cc3)o2)nn(-c2ccc(Cl)cc2Cl)c1-c1ccc(Cl)cc1 |  |  | 4.78 |  |
| C[C@H](NC(=O)C(C)(C)Oc1ccc(C(F)(F)F)cn1)[C@@H](Cc1ccc(Cl)cc1)c1cccc(C#N)c1 [TARANABANT] |  |  | 0.86 |  |
| Cc1c(-c2nnc(-c3ccccc3)o2)nn(-c2ccc(Cl)cc2Cl)c1-c1ccc(Cl)cc1 |  |  | 281 |  |
| CC(C)(C)c1nnc(-c2nn(-c3ccc(Cl)cc3Cl)c(-c3ccc(Br)cc3)c2Cn2cncn2)o1 | 513 | 187 |  |  |
| Cc1c(-c2nnc(C3CCCCCC3)o2)nn(-c2ccc(Cl)cc2Cl)c1-c1ccc(Cl)cc1 |  |  | 26.5 |  |
| CC1(c2nnc(-c3nn(-c4ccc(Cl)cc4Cl)c(-c4ccc(Cl)cc4)c3Cn3cncn3)o2)CC1 | 954 | 482 | 1.98 |  |
| C=C(C)c1c(-c2nnc(C(C)(C)C)o2)nn(-c2ccc(Cl)cc2Cl)c1-c1ccc(Cl)cc1 | 1730 | 358 |  |  |
| Cc1ccc(C2(c3nnc(-c4nn(-c5ccc(Cl)cc5Cl)c(-c5ccc(Cl)cc5)c4Cn4cncn4)o3)CC2)cc1 | 1240 | 1140 | 1.09 |  |

| Compound | IC50 (Cannabinoid receptor 2) [nM] | Ratio IC50 [1] | IC50 (Cannabinoid receptor 1) [nM] | Activity (Mus musculus) [%] |
| --- | --- | --- | --- | --- |
| FC(F)(F)C1(c2nnc(-c3nn(-c4ccc(Cl)cc4Cl)c(-c4ccc(Cl)cc4)c3Cn3cncn3)o2)CC1 | 1750 | 1160 | 1.51 | 29.5 |
| CC(C)(C)c1nnc(-c2nn(-c3ccc(Cl)cc3Cl)c(-c3ccc(Cl)cc3)c2CO)o1 | 1810 | 124 | 14.6 |  |
| CCCCc1nnc(-c2nn(-c3ccc(Cl)cc3Cl)c(-c3ccc(Cl)cc3)c2C)o1 |  |  | 35 |  |
| Clc1ccc(-c2c(Cn3cncn3)c(-c3nnc(C4(c5ccc(Cl)cc5)CC4)o3)nn2-c2ccc(Cl)cc2Cl)cc1 | 1480 | 670 |  |  |
| CC(C)(C)c1nnc(-c2nn(-c3ccc(Cl)cc3Cl)c(-c3ccc(Cl)cc3)c2CC#N)o1 | 539 | 88 |  |  |
| Cc1c(-c2nnc(C(C)(C)C)o2)nn(-c2ccc(Cl)cc2Cl)c1-c1ccc(Cl)cc1 | 1410 | 186 | 7.59 |  |
| Cc1ccc(C2(c3nnc(-c4nn(-c5ccc(Cl)cc5Cl)c(-c5ccc(Br)cc5)c4Cn4cncn4)o3)CC2)cc1 | 579 | 432 | 1.34 |  |
| CC(C)(C)c1nnc(-c2nn(-c3ccc(Cl)cc3Cl)c(-c3ccc(Cl)cc3)c2Cn2cncn2)o1 | 804 | 341 |  |  |
| CC1(c2nnc(-c3nn(-c4ccc(Cl)cc4Cl)c(-c4ccc(Br)cc4)c3Cn3cncn3)o2)CC1 | 407 | 145 | 2.81 |  |
| CCc1c(-c2nnc(C(C)(C)C)o2)nn(-c2ccc(Cl)cc2Cl)c1-c1ccc(Cl)cc1 | 2330 | 355 | 6.57 |  |
| Clc1ccc(-c2c(Cn3cncn3)c(-c3nnc(C4(c5ccccc5)CC4)o3)nn2-c2ccc(Cl)cc2Cl)cc1 | 1130 |  |  |  |
| Clc1ccc(C2(c3nnc(-c4nn(-c5ccc(Cl)cc5Cl)c(-c5ccc(Br)cc5)c4Cn4cncn4)o3)CC2)cc1 | 1050 | 1840 | 0.57 |  |
| C=Cc1c(-c2nnc(C(C)(C)C)o2)nn(-c2ccc(Cl)cc2Cl)c1-c1ccc(Cl)cc1 | 1050 | 62 |  |  |
| Cc1c(-c2nnc(Cc3ccccc3)o2)nn(-c2ccc(Cl)cc2Cl)c1-c1ccc(Cl)cc1 |  |  | 19.2 |  |
| CCCc1c(-c2nnc(C(C)(C)C)o2)nn(-c2ccc(Cl)cc2Cl)c1-c1ccc(Cl)cc1 | > 10000 | > 299 | 33.5 |  |
| CC(O)c1c(-c2nnc(C(C)(C)C)o2)nn(-c2ccc(Cl)cc2Cl)c1-c1ccc(Cl)cc1 (configuration not stated) | 1890 | 187 |  |  |
| CC(=O)OCc1c(-c2nnc(C(C)(C)C)o2)nn(-c2ccc(Cl)cc2Cl)c1-c1ccc(Cl)cc1 | 1300 | 58 |  |  |
| CC(C)(C)c1nnc(-c2nn(-c3ccc(Cl)cc3Cl)c(-c3ccc(Cl)cc3)c2COc2ccccn2)o1 | 2040 | 84 |  |  |
